From PubChem
Calpain2 inh: inhibitors of pig calpain II; purified calpain II, fluorogenic peptide substrate, 30 min; inhibition, % at 16 µM; 220,000 tested, 0.37% active;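 active = inhibition above about 50%, limit read from the data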
PMI act hi M6P: activators of human phosphomannose isomerase at near-saturating mannose 6-phosphate; P34949; coupled PMI enzyme assay, resazurin fluorescence, 20 min; stronger effect = higher value; 1 = untreated enzyme, 0 = substrate-free blank; activation factor at 20 µM; 190,000 tested, 0.34% active;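 active = activation factor of 2 or more at 20 µM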
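Test system: human phosphomannose isomerase with PGI, G6PDH, diaphorase coupling enzymes; amount: 15 ng/mL PMI; incubation: enzyme reaction with compound 20 min at room temperature; technique: resorufin fluorescence (Ex 544/Em 590 nm) from resazurin via diaphorase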
Rad51 HR inh: blocks human Rad51 in homologous recombination. AID 1385. 200,000 tested, 0.085% active. Q06609. inhibition, % at 10 µM. hRad51 DNA strand exchange, fluorescence dequenching;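 active = inhibition above 40% at the single screening dose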
Target sequence (Q06609 whole entry, looked up): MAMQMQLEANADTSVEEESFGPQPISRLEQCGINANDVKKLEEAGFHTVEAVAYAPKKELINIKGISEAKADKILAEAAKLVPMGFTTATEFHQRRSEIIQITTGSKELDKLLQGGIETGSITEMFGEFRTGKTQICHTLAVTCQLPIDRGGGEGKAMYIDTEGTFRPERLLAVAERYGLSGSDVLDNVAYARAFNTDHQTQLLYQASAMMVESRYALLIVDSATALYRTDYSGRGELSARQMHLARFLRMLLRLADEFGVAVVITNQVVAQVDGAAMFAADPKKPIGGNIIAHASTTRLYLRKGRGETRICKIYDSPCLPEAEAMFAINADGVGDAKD
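material = hRad51 filaments on single-stranded DNA | reagent = Donor/quencher-labelled 47-bp dsDNA substrate | compound = 10 µM final, single point | schedule = strand-exchange reaction 15 min at room temperature | measured by = fluorescein emission 520 nm, excitation 485 nm | read-out basis = % inhibition versus plate control and blank means | benchmarks = plate controls and plate blanks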
PMI activator: phosphomannose isomerase (human) activation; AID 1214; activation factor at 20 µM; purified human PMI, coupled resazurin fluorescence, 20 min; stronger effect = higher value; 1 = vehicle control, 0 substrate-free wells; 190,000 tested, 0.005% active; P34949;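 active = activation factor of 2 or more at 20 µM, relative to plate controls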
WT yeast gro inh: growth inhibition of WT yeast, mitochondrial fusion screen; 190,000 tested, 2.1% active; mitochondrial fusion phenotypic screen, WT strain; inhibition, % at 10 µM; in the data active = inhibition above about 58%; tested in S. cerevisiae
L major viab: inhibitors of Leishmania major promastigote growth. Leishmania major promastigotes, resazurin fluorescence viability. inhibition, % at 10 µM. 200,000 tested, 9% active. AID 1063; in the data active = inhibition above about 50%;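 note: promastigotes grown with compound for 44 hours at 28 °C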
Large screens that a line does not name were inactive. In the library only some 9.8% were active in any assay of this set; here they are far more common.

Cn1c(=O)c2c(nc(SCC(=O)N3c4ccccc4CCc4ccccc43)n2C)n(C)c1=O	L major viab 51.8
COc1ccc(NC(=S)N(CCCN2CCCCC2)Cc2cccs2)cc1	L major viab 83
O=c1c2ccccc2ncn1-c1ccccc1C(F)(F)F	none
c1ccc2c(N3CCCCCC3)nc(-c3ccncc3)nc2c1	L major viab 87
c1ccc(CCN=C2CCCc3c2[nH]c2ccccc32)cc1	none (no result: PMI act hi M6P, PMI activator, WT yeast gro inh, L major viab)
COc1cc(NC(=O)COc2ccc(Cl)cc2)ccc1-c1cc2ccccc2oc1=O	L major viab 63
COc1ccc(/C=N/OCC(=O)N(Cc2ccc(OC)cc2)c2ccccc2C(=O)O)cc1	none (no result: Rad51 HR inh)
CCOC(=O)c1cnc2ccc(OCC)cc2c1NCc1ccccc1	WT yeast gro inh 86, L major viab 98 (no result: Rad51 HR inh)
CCOc1cc(-c2c(C#N)c(N)nc3c2CCCC3C)ccc1O (centres undefined)	none
CC(C)n1c(SCC(=O)N2c3ccccc3Sc3ccccc32)nc2c1c(=O)n(C)c(=O)n2C	L major viab 59.7
COc1ccc(CNC(=O)c2cc(-c3cc(C)cc(C)c3O)n[nH]2)cc1	none (no result: PMI act hi M6P, Rad51 HR inh, PMI activator, WT yeast gro inh, L major viab)
CN(C)S(=O)(=O)c1cc(NC2CC(=O)N(c3ccc(F)cc3)C2=O)ccc1Cl (centres undefined)	none
CC(OC(=O)C1=COCCO1)C(=O)Nc1ccccc1C#N (centres undefined)	none
CCOC(=O)c1sc2ncn(/N=C/c3cccnc3)c(=O)c2c1C	none
Cc1ccc(NC(=O)NCC2CCN(Cc3cccc(Cl)c3)CC2)c(Cl)c1	L major viab 84
O=C(NC(=S)Nn1cnnc1)c1ccccc1Br	none (no result: PMI act hi M6P, PMI activator, WT yeast gro inh, L major viab)
N#Cc1nc(Cc2cccc3ccccc23)oc1NCCCn1ccnc1	L major viab 59
COc1ccccc1N1CCN(C(=O)c2ccc3[nH]c4c(c3c2)CCCC4)CC1	none
Cc1no[n+]([O-])c1COc1ccc(/C=N/n2nnnc2N)cc1	L major viab 57
CCN1C(=O)C(C)S/C1=N\S(=O)(=O)c1ccc(F)cc1 (centres undefined)	none
Oc1ccc(-c2cn3cc(C(F)(F)F)ccc3n2)cc1	L major viab 51
Cc1nn(-c2ccc(F)cc2)c(C)c1CN1CCN(Cc2ccccc2)C(CCO)C1 (centres undefined)	none (no result: Rad51 HR inh)
CC(C)(O)C#Cc1ccc(CN2CCN(CCc3ccccc3)C(CCO)C2)s1 (centres undefined)	L major viab 80
Cc1noc(C)c1S(=O)(=O)N1CCCC(C(=O)NCCc2ccc(Cl)cc2)C1 (centres undefined)	L major viab 100
COc1ccc2[nH]c(=O)c(CN(Cc3nnnn3Cc3ccco3)C3CCCCC3)cc2c1	none
COc1ccc(Cl)cc1CN1CCN(c2nc(C)cc(C)c2C#N)CC1	none
COc1ccc(C(CNC(=O)c2cccc(Br)c2)N2CCCC2)cc1 (centres undefined)	L major viab 54
O=C(Nn1c(C2CCCCC2)nc2ccccc2c1=O)c1cc(Cl)ccc1[N+](=O)[O-]	none
Cc1ccc(-n2c(C)cc(/C=N/NC(N)=S)c2C)cc1	L major viab 100 (no result: Rad51 HR inh)
COc1ccc(CCN=C(NS(=O)(=O)c2ccc(Cl)cc2)c2ccccc2)cc1	L major viab 66
CCOC(=O)c1ccc(NC(=S)N(CCCN2CCCC(C)C2)Cc2cccs2)cc1 (centres undefined)	L major viab 97
CCCNC(=O)C12CCC(C)(c3nc4cc(C)c(C)cc4nc31)C2(C)C (centres undefined)	none
O=C(O)C1=C[C@H](c2csc3ccccc23)C[C@H](OCc2ccc(CO)cc2)O1	none
COc1ccc(NC(=O)COc2ccc(C(=O)NC3CCCc4ccccc43)cc2OC)cc1 (centres undefined)	none
CC1=C(C(=O)OCc2ccccc2)C(/C=C/c2ccccc2)N2C(=O)CCSC2=N1 (centres undefined)	L major viab 75
COC(=O)C1=C(C)N(c2cc(C)cc(C)c2)/C(=C/c2ccc(O)cc2)C1=O	L major viab 98.8
COC(=O)C1=NN(N=O)C2(CC(=O)N(c3cc(C)cc(C)c3)C2=O)C1 (centres undefined)	PMI act hi M6P 2
C/C(=N\NC(=S)NCCc1ccccc1)c1cccc(Br)c1	none
COc1cnc(-c2ccccn2)nc1Sc1ccc(F)cc1	WT yeast gro inh 68, L major viab 94
O=C(CCC1CCCN(C(=O)c2ccsc2)C1)NCc1ccc(F)c(F)c1 (centres undefined)	none
c1ccc(-c2nc(N3CCN(c4ccccc4)CC3)nc(-n3ccnc3)n2)cc1	WT yeast gro inh 68, L major viab 67
O=[N+]([O-])c1ccc(/C=N/N2CCN(c3ccncc3S(=O)(=O)N3CCCCC3)CC2)cc1	L major viab 99 (no result: Rad51 HR inh)
COc1ccc(CN2CCC(CO)(Cc3ccccc3C(F)(F)F)CC2)c(F)c1	L major viab 76.6 (no result: Rad51 HR inh)
OC(COc1ccc2cc(Br)ccc2c1)CN1CCCC1 (centres undefined)	L major viab 100
CCCS(=O)(=O)N1CCC(C(=O)NCCN(C)Cc2ccccc2)CC1	L major viab 61
O=C(c1cccc(Cl)c1)N1CCN(Cc2ccncc2)CC1	none
Cc1c(Br)c(O)c(Br)c2sc(=O)oc12	none (no result: PMI act hi M6P, PMI activator, WT yeast gro inh, L major viab)
CN(C)c1ccnc(Oc2ccc(Cl)cc2)c1C#N	none
Clc1ncnc2scc(-c3ccccc3)c12	none
O=C(c1cnc(-c2ccccc2)s1)c1ccc(Cl)cc1Cl	WT yeast gro inh 64
O=C(/C=C/c1ccccc1)NC1CC2CCCC(C1)N2Cc1ccccc1 (centres undefined)	none (no result: PMI act hi M6P, PMI activator, WT yeast gro inh, L major viab)
Cn1c(C(=O)NCc2cccnc2)cc2sc(Cl)cc21	L major viab 81
O=C(NC(=S)NCCC1=CCCCC1)c1ccco1	none
COc1ccc2cc(S(=O)(=O)NCCCN3CCOCC3)ccc2c1	L major viab 89.5
O=C(NCCc1c[nH]c2ccccc12)C1CCN(S(=O)(=O)c2ccccc2F)CC1	L major viab 98
CCCCN(C)CCNC(=O)c1ccc(Cn2c(=S)[nH]c3ccc(Br)cc3c2=O)cc1	L major viab 90
COc1ccccc1C(=O)C1CCCN(C(=O)c2ccccn2)C1 (centres undefined)	none (no result: Rad51 HR inh)
S=c1[nH]cnc2scc(-c3ccccc3)c12	L major viab 99
CC(C)c1ccc(NC(=S)NCCc2c[nH]c3ccccc23)cc1	WT yeast gro inh 67
O=C(N/N=C/c1ccc([N+](=O)[O-])s1)c1ccncc1	L major viab 100
Cc1ccc(NS(=O)(=O)c2ccc(OCC(=O)Nc3cccc([N+](=O)[O-])c3)c(C)c2)cc1	L major viab 100.3 (no result: WT yeast gro inh)
CCCCOc1ccc2c(c1)/C(=C(\C(Cl)=C(Cl)Cl)[N+](=O)[O-])N2	none
COc1cc(C(=O)NCCCNc2nc3cc(C)c(C)cc3cc2C#N)cc(OC)c1OC	none
CCOC(=O)C1CCCN(CCCc2ccccc2)C1 (centres undefined)	L major viab 50.5
COc1ccc(NC(=O)c2cc(-c3cc(C)cc(C)c3O)n[nH]2)cc1Cl	WT yeast gro inh 66, L major viab 100
Cc1ccccc1NC(=S)NCCc1c[nH]c2ccccc12	L major viab 81
Oc1c(Br)cc(Br)cc1CNc1ccc(F)cc1	WT yeast gro inh 83.0
